Data taken from ChEMBL document CHEMBL1137008, “Cancer preventive agents 9. Betulinic acid derivatives as potent cancer chemopreventive agents” (Bioorg Med Chem Lett, 2009).

Tests used:
[1] = tested on: Raji; assay: Inhibition of TPA-induced EBV-early antigen activation in human Raji cells assessed as EA induction at 100 molar ratio after 48 hrs relative to TPA; format: cell-based; design: scale not given: the % may be the effect or the level left; conditions: human gammaherpesvirus 4
Procedure, shortened: (§1)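 Raji cells (virus non-producer, spontaneous EA activation <0.1%) incubated 48 h at 37 °C with 4 mM n-butyric acid plus 32 pM TPA and compound in DMSO; smears stained by indirect immunofluorescence with NPC patient EBV-EA-positive serum, ≥500 cells counted; EA-positive cells expressed relative to butyrate+TPA control (100%); triplicates; IC50 as mol ratio to 32 pmol TPA.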

[2] = tested on: Raji; assay: Inhibition of TPA-induced EBV-early antigen activation in human Raji cells assessed as EA induction at 1000 molar ratio after 48 hrs relative to TPA; format: cell-based; design: scale not given: the % may be the effect or the level left; conditions: human gammaherpesvirus 4; procedure, shortened: as §1
[3] = Cytotoxicity against human Raji cells assessed as cell viability at 100 molar ratio after 48 hrs by trypan blue staining method; format: cell-based; conditions: read-out: Activity
Procedure, shortened: (§2)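 Raji cells (EBV genome-carrying, Burkitt's lymphoma) grown in RPMI-1640 with 10% FBS; incubated 48 h at 37 °C with 4 mM n-butyric acid, 32 pM TPA and test compound in DMSO at stated compound/TPA molar ratio; viability determined by Trypan blue staining.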

[4] = tested on: Raji; assay: Inhibition of TPA-induced EBV-early antigen activation in human Raji cells assessed as EA induction at 10 molar ratio after 48 hrs relative to TPA; format: cell-based; design: scale not given: the % may be the effect or the level left; conditions: human gammaherpesvirus 4; procedure, shortened: as §1
[5] = Cytotoxicity against human Raji cells assessed as cell viability at 10 molar ratio after 48 hrs by trypan blue staining method; format: cell-based; conditions: read-out: Activity; procedure, shortened: as §2
[6] = Cytotoxicity against human Raji cells assessed as cell viability at 1000 molar ratio after 48 hrs by trypan blue staining method; format: cell-based; conditions: read-out: Activity; procedure, shortened: as §2
[7] = tested on: Raji; assay: Inhibition of TPA-induced EBV-early antigen activation in human Raji cells assessed as EA induction at 500 molar ratio after 48 hrs relative to TPA; format: cell-based; design: scale not given: the % may be the effect or the level left; conditions: human gammaherpesvirus 4; procedure, shortened: as §1
[8] = Inhibition of TPA-induced EBV-early antigen activation in human Raji cells assessed as EA induction after 48 hrs relative to TPA; format: cell-based, human gammaherpesvirus 4; procedure, shortened: as §1
[9] = Cytotoxicity against human Raji cells assessed as cell viability at 500 molar ratio after 48 hrs by trypan blue staining method; format: cell-based; conditions: read-out: Activity; procedure, shortened: as §2

Row | Structure (SMILES) | Activity [1] | Activity [2] | viability at 48 h, 100 molar ratio [3] | Activity [4] | viability at 48 h, 10 molar ratio [5] | viability at 48 h, 1000 molar ratio [6] | Activity [7] | IC50 [8] | viability at 48 h, 500 molar ratio [9]
1 | COc1cc(/C=C/C(=O)CC(=O)/C=C/c2ccc(O)c(OC)c2)ccc1O [CURCUMIN] | 81.7% | 0% | > 80% | 100% | > 80% | 60% | 22.8% | 341 molar ratio | > 80%
2 | C=C(C)[C@@H]1CC[C@]2(C(=O)O)CC[C@]3(C)[C@H](CC[C@@H]4[C@@]5(C)CC[C@H](OC(=O)C[C@H](C)CO)C(C)(C)[C@@H]5CC[C@]43C)[C@@H]12 | 70.1% | 0% | > 80% | 93.1% | > 80% | 70% | 29.3% | 303 molar ratio | > 80%
